G6PDH CS: L. mesenteroides G6PDH inhibition counter-screen; Purified L. mesenteroides G6PDH, diaphorase/resazurin coupled fluorescence, 45 min; inhibition, % at 5 µM; actives 0.12% (n = 200,000); AID 1020
L major viab: Leishmania major promastigote growth inhibition | Leishmania major promastigotes, resazurin fluorescence viability | AID 1063 | actives 9% (n = 200,000) | inhibition, % at 10 µM;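 further: promastigotes grown with compound for 44 hours at 28 °C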
Diaphorase inh: inhibits diaphorase or chemically oxidizes, flagging diaphorase assay artifacts. diaphorase resazurin-to-resorufin fluorescence, NADH, 16 min; bacterial (C. kluyveri) enzyme, not human. inhibition, % at 20 µM. actives 0.69% (n = 190,000);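 active means primary screen inhibition at 20 µM above a set limit, cut at about 50% in these data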;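 further: plate controls were DMSO with full reaction for no effect and wells lacking NADH for full effect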
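System: Diaphorase enzyme from Clostridium kluyveri | Amount: Enzyme working solution with 0.14 U/mL diaphorase | Benchmarks: No-NADH positive control and DMSO neutral control | Signal: Fluorescence of resorufin formed from resazurin, Ex 544/Em 590 nm | Schedule: 16-min room-temperature incubation before reading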
Diaphorase act: diaphorase activation or chemical reduction counter-screen; Diaphorase/resazurin coupled assay, resorufin fluorescence, 16 min; hits give high values; 1 = vehicle wells, 0 = NADH-free wells; activation factor at 20 µM; actives 0.005% (n = 190,000);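 active means diaphorase activity raised at least twofold by the compound at 20 µM; inactive means activation factor below 2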
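Test system: Clostridium kluyveri diaphorase, purified enzyme; input: enzyme 0.07 U/mL final; buffer or medium: 50 mM HEPES pH 7.4 with 4.542 mM MgCl2, 0.005% Tween 20; also added: 0.114 mM NADH and 0.1 mM resazurin, final amounts; schedule: 16 min enzyme reaction, ambient temperature; technique: fluorescence of resorufin, 544 nm excitation, 590 nm emission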
WT yeast gro inh: growth inhibition of WT yeast, mitochondrial fusion screen | actives 2.1% (n = 190,000) | inhibition, % at 10 µM | mitochondrial fusion phenotypic screen, WT strain; in the data active means inhibition above about 58%; tested in S. cerevisiae
An asterisk follows results filed as active. An excerpt weighted towards active compounds, which were near 11% of everything screened. Unless noted, no stated cut-off is given here; in the data, active means inhibition above about 50%; inactive means the rest.

SMILES | G6PDH CS | L major viab | Diaphorase inh | Diaphorase act | WT yeast gro inh
Cc1nc(C)c(C(=O)N/N=C/c2ccco2)s1 | 1.8 | 0.7 | -5.9 | 1.1 | -7.0
CN(C)CCN(C(=O)CCc1ccccc1)c1nc2c(F)cc(F)cc2s1 | -2.8 | 3.3 | 14.3 | 0.9 | 4.9
Cc1cc(C)n(Cc2ccc(NC(=O)c3ccc(COc4ccccc4Br)cc3)cc2)n1 | 4.8 | 56.1* | 12.0 | 0.9 | 34.7
NCCNc1ccc([N+](=O)[O-])c(NC2CC2)c1 | 6.1 | 16.8 | 16.0 | 0.8 | -6.1
CCN(CC)S(=O)(=O)c1cccc(NC(=O)c2ccc(SC)cc2OC)c1 | 3.5 | 61.8* | 10.9 | 0.9 | 5.9
Cc1cc(N2CCCC2)nc(N2C3CCC2CC(O)(c2ccc(F)cc2)C3)n1 (stereo not drawn) | 11.5 | 27.3 | 6.4 | 0.9 | 7.0
CCOc1ccc(CNCc2ccccc2Cl)cc1 | 3.4 | -1.5 | 9.1 | 0.9 | -10.9
Cc1nn(-c2ccccc2)c(C)c1/C=N/Nc1nc2ccccc2[nH]1 | -12.6 | 100.4* | -5.9 | 1.1 | 32.5
COc1ccc(NC(=O)CCCn2c(=O)c3sccc3n(Cc3ccccc3C)c2=O)cc1 | 8.4 | 89.3* | 5.8 | 0.9 | 10.7
CCC(C)NCCOc1cccc(Br)c1 (stereo not drawn) | 0.9 | 13.5 | 12.7 | 0.9 | 11.8
C/C(N)=C(/C#N)C(=O)CSc1nnnn1-c1ccccc1 | 6.9 | -2.8 | 25.4 | 0.7 | 94.3*
COc1cc(NC(=O)C2CC(=O)NC3=C2C(=O)CCC3)c(OC)cc1Cl (stereo not drawn) | 6.0 | -1.1 | 7.1 | 0.9 | 45.0
CCN(CC)c1ccc2c(C)c(CN3CCOCC3)c(=O)oc2c1 | 4.2 | 100.2* | 11.9 | 0.9 | 14.0
c1ccc2oc(-c3ccc(Nc4nc(N5CCCCC5)nc(N5CCOCC5)n4)cc3)nc2c1 | -5.5 | 73.7* | 27.1 | 0.7 | 13.3
COc1ccc(C(CC(=O)c2ccc(O)cc2)S(=O)(=O)c2ccc(C)cc2)cc1 (stereo not drawn) | 3.2 | 90.9* | 2.0 | 1 | 15.3
CN1CCN(Cc2cccc(Oc3ccccc3)c2)CC1 | -5.4 | 99.6* | 0.1 | 1 | -7.7
CCOC(=O)N1CCN(C(=O)c2ccc3c(=O)n(-c4cc(OC)ccc4OC)c(=S)[nH]c3c2)CC1 | -5.2 | -7.5 | 31.3 | 0.7 | 2.5
CCOC(=O)c1oc2ccc(S(=O)(=O)n3nc(-c4ccc(Cl)cc4)cc3N)cc2c1C | -5.5 | 98.2* | 12.9 | 0.9 | 18.1
COc1ccccc1-c1cc(C(F)(F)F)nc(S(=O)(=O)CCCC(=O)NC(C)C)n1 | 8.2 | 89.1* | 13.1 | 0.9 | 7.6
COc1ccc(C(=O)N/C(=C\c2ccc3c(c2)OCO3)C(=O)Nc2ccc(C(=O)O)cc2)cc1 | 2.2 | -7.2 | 6.2 | 0.9 | -15.3
Cc1nc2cc(C(=O)OCC(=O)NC3CCS(=O)(=O)C3)ccc2n1-c1ccccc1 (stereo not drawn) | 7.1 | -1.6 | 15.6 | 0.8 | -10.6
OC1(c2cccc(C(F)(F)F)c2)CCN(c2ccc(-c3ccccc3)nn2)CC1 | 7.6 | -2.2 | 8.6 | 0.9 | -25.2
COc1ccc(N(C)C(=O)CCS(=O)(=O)c2cccc3nonc23)c(OC)c1 | 4.5 | -5.2 | 3.0 | 1 | 6.0
O=[N+]([O-])c1ccc(N/N=C\c2cccn2-c2ccccc2)nc1 | 2.1 | 30.1 | 24.5 | 0.8 | 60.6*
O=C(N/N=C/c1ccc2c(c1)OCO2)C(=O)Nc1ccc2ccccc2c1 | 5.0 | -0.1 | -6.8 | 1.1 | 2.9
SMILES | G6PDH CS | L major viab | Diaphorase inh | Diaphorase act | WT yeast gro inh
COC(=O)C(CC(=O)c1ccc(Cl)cc1)c1ccc(C(C)C)cc1 (stereo not drawn) | -1.7 | -6.2 | 15.6 | 0.8 | 70.4*
CCOCc1nnc(NC(=O)c2cc(OC)c(OC)cc2[N+](=O)[O-])s1 | 9.9 | -5.5 | 10.6 | 0.9 | 5.2
CCCCCCCC[n+]1c(C)n(-c2ccccc2)c2ccc(NC(C)=O)cc21 | 0.3 | 98.6* | 5.5 | 0.9 | 13.9
COc1ccc(-n2c(COc3ccc4ccccc4c3)nnc2SCC(=O)NCc2ccco2)cc1 | 2.8 | 21.2 | 19.1 | 0.8 | 32.3
CCOC(=O)c1ccc(NC(=S)N(CCCN(CC)CC)Cc2ccco2)cc1 | -5.0 | 99.7* | 15.3 | 0.8 | -2.6
CC1(C)CC(N2CCCC2)=CC(=[N+]2CCCC2)C1 | 2.2 | 99.3* | 11.1 | 0.9 | 6.4
O=C1CN(C(=O)c2ccc(Br)o2)C(c2ccccc2)c2cc(F)ccc2N1 (stereo not drawn) | -4.2 | 92.4* | 28.9 | 0.7 | 2.1
Cc1ncc(CN2CCCC(CCC(=O)NCc3ccc(F)c(F)c3)C2)s1 (stereo not drawn) | 7.2 | 88.3* | 0.7 | 1 | -8.6
COc1ccc(/C=C/C(=O)c2ccccc2O)cc1CN1CCOCC1 | -4.6 | 23.9 | 10.9 | 0.9 | -8.1
